≈ marks a conversion by molar mass, not a printed value.
Assays:
[1] = tested on: Enterococcus faecium; test: Antibacterial activity against vancomycin-resistant Enterococcus faecium after 24 hrs by microdilution method; type: functional
[2] = tested on: Staphylococcus aureus; test: Antibacterial activity against methicillin-resistant Staphylococcus aureus after 24 hrs by microdilution method; type: functional
[3] = tested on: Enterococcus faecalis; test: Antibacterial activity against vancomycin-resistant Enterococcus faecalis after 24 hrs by microdilution method; type: functional
[4] = tested on: Streptococcus pneumoniae; test: Antibacterial activity against Penicillin-resistant Streptococcus pneumoniae after 24 hrs by microdilution method; type: functional
[5] = Plasma clearance in iv/po dosed mouse by LC-MS/MS analysis; type: ADME, organism-based
Method in brief: (§1)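 Mice, n = 3–5 per group, given the compound intravenously and orally. Plasma pharmacokinetic parameters were derived: total plasma clearance, steady-state volume of distribution, apparent terminal elimination half-life, Tmax after oral dosing, and absolute oral bioavailability (%F).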

[6] = Apparent terminal half life in iv/po dosed mouse plasma by LC-MS/MS analysis; type: ADME, organism-based; settings: read-out: betat1/2(app) (converted); method in brief: as §1
[7] = Apparent oral bioavailability in mouse plasma by LC-MS/MS analysis; type: ADME, organism-based; method in brief: as §1
[8] = Volume of distribution at steady state in iv/po dosed mouse plasma by LC-MS/MS analysis; type: ADME, organism-based; settings: read-out: Vdss; method in brief: as §1
[9] = Tmax in iv/po dosed mouse plasma by LC-MS/MS analysis; type: ADME, organism-based; method in brief: as §1
[10] = tested on: Escherichia coli; test: Antibacterial activity against Escherichia coli after 24 hrs by microdilution method; type: functional
[11] = tested on: Pseudomonas aeruginosa; test: Antibacterial activity against Pseudomonas aeruginosa after 24 hrs by microdilution method; type: functional
[12] = molecular target: T1, Peptide deformylase (Staphylococcus aureus) (UniProt P68826); test: Inhibition of Staphylococcus aureus PDF using formyl-methionine-alanine-serine as substrate assessed as increase in NADH levels at 30 nM by microtiter ELISA
T1 sequence (whole entry): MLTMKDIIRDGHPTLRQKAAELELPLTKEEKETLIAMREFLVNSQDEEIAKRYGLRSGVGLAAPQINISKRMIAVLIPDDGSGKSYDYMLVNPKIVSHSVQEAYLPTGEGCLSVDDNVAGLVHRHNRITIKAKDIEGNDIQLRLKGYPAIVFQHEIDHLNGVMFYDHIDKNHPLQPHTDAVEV

[13] = molecular target: T2, Peptide deformylase (Staphylococcus aureus, UniProt P68826); test: Inhibition of Staphylococcus aureus PDF using formyl-methionine-alanine-serine as substrate assessed as increase in NADH levels by microtiter ELISA
T2 sequence (P68826 whole entry): T1 sequence (whole entry)

[14] = molecular target: T1, Peptide deformylase (Staphylococcus aureus); test: Inhibition of Staphylococcus aureus PDF using formyl-methionine-alanine-serine as substrate assessed as increase in NADH levels at 10 nM by microtiter ELISA
[15] = molecular target: T1, Peptide deformylase (Staphylococcus aureus); test: Inhibition of Staphylococcus aureus PDF using formyl-methionine-alanine-serine as substrate assessed as increase in NADH levels at 3 nM by microtiter ELISA
[16] = molecular target: T1, Peptide deformylase (Staphylococcus aureus); test: Inhibition of Staphylococcus aureus PDF using formyl-methionine-alanine-serine as substrate assessed as increase in NADH levels at 100 nM by microtiter ELISA
[17] = tested on: Streptococcus pneumoniae; test: Antibacterial activity against Penicillin-resistant Streptococcus pneumoniae yonsei 15 infected in po dosed immunosuppressed mouse model assessed as inhibition of pulmonary infection administered bid for 3 days; type: functional; settings: yonsei 15, po, 72 h
Method in brief: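 Lung infection in immunosuppressed mice (n = 6/group) by intranasal inoculation with penicillin-resistant S. pneumoniae Yonsei15 at 1 × 10⁶ CFU per mouse. Treatment was oral, twice daily for 3 days. Day-7 survival was analysed by probit to give ED50 and 95% CI.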

[18] = tested on: Enterococcus faecium; test: Antibacterial activity against vancomycin-resistant Enterococcus faecium infected in po dosed immunosuppressed mouse model assessed as inhibition of systemic infection administered bid for 3 days; type: functional; settings: 72 h
Method in brief: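 Immunosuppressed mice (n = 6/group) received a systemic ip infection with a standard vancomycin-resistant E. faecium strain at 1 × 10⁹ CFU per mouse. Dosing was oral, BID, for 3 days. ED50 and 95% CI came from probit analysis of day-7 survival.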

[19] = tested on: Staphylococcus aureus; test: Antibacterial activity against methicillin-resistant Staphylococcus aureus infected in po dosed mouse model assessed as inhibition of systemic infection administered bid for 3 days; type: functional; settings: 72 h
Method in brief: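 Normal mice (n = 6/group) given a systemic ip challenge with a standard MRSA strain at 2 × 10⁸ CFU per mouse. Oral treatment twice daily for 3 days. Survival was scored at day 7, and ED50 with 95% CI was derived by probit analysis.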

SMILES	MIC [1]	MIC [2]	MIC [3]	MIC [4]	MIC [10]	MIC [11]	also measured
CC(=O)Nc1ccc(CNC2CCN(C(=O)[C@@H](NC(=O)[C@H](CC3CCCC3)CN(O)C=O)C(C)(C)C)CC2)cc1	25 µg/mL (≈ 44.8 µM)	> 50 µg/mL	12.5 µg/mL (≈ 22.4 µM)	1.6 µg/mL (≈ 2.87 µM)			
CC(C)(C)[C@H](NC(=O)[C@H](CC1CCCC1)CN(O)C=O)C(=O)N1CCC(NC(=O)c2ccc(C#N)cc2)CC1							clearance [5]: 44 mL/min/kg; half-life [6]: 55.2 min; bioavailability [7]: 55.5%; Vd [8]: 2.54 L/kg; Tmax [9]: 40.2 min
Cc1ccc(CNC2CCN(C(=O)[C@@H](NC(=O)[C@H](CC3CCCC3)CN(O)C=O)C(C)(C)C)CC2)cc1	0.4 µg/mL (≈ 0.777 µM)	6.3 µg/mL (≈ 12.2 µM)	3.1 µg/mL (≈ 6.02 µM)	0.4 µg/mL (≈ 0.777 µM)			
CC(C)(C)[C@H](NC(=O)[C@H](CC1CCCC1)CN(O)C=O)C(=O)N1CCC(Nc2ccccc2)CC1	0.8 µg/mL (≈ 1.64 µM)	6.3 µg/mL (≈ 12.9 µM)	3.1 µg/mL (≈ 6.37 µM)	0.8 µg/mL (≈ 1.64 µM)	> 50 µg/mL	> 50 µg/mL	
CC(C)(C)[C@H](NC(=O)[C@H](CC1CCCC1)CN(O)C=O)C(=O)N1CCC(Nc2ccc3c(c2)OCO3)CC1	1.6 µg/mL (≈ 3.02 µM)	6.3 µg/mL (≈ 11.9 µM)	3.1 µg/mL (≈ 5.84 µM)	0.4 µg/mL (≈ 0.754 µM)	> 50 µg/mL	> 50 µg/mL	
CC(C)(C)[C@H](NC(=O)[C@H](CC1CCCC1)CN(O)C=O)C(=O)N1CCC(NCc2ccc(C#N)cc2)CC1	0.8 µg/mL (≈ 1.52 µM)	3.1 µg/mL (≈ 5.9 µM)	0.8 µg/mL (≈ 1.52 µM)	0.4 µg/mL (≈ 0.761 µM)			inhibition [12]: 54%; IC50 [13]: 30 nM; inhibition [14]: 19%; clearance [5]: 51.5 mL/min/kg; half-life [6]: 21.6 min; bioavailability [7]: 103%; Vd [8]: 3.49 L/kg; Tmax [9]: 30 min; inhibition [15]: -6%; inhibition [16]: 77%
CC(C)(C)[C@H](NC(=O)[C@H](CC1CCCC1)CN(O)C=O)C(=O)N1CCC(NCc2ccco2)CC1	50 µg/mL (≈ 102 µM)	50 µg/mL (≈ 102 µM)	25 µg/mL (≈ 51 µM)	1.6 µg/mL (≈ 3.26 µM)	> 50 µg/mL	> 50 µg/mL	
CC(C)(C)[C@H](NC(=O)[C@H](CC1CCCC1)CN(O)C=O)C(=O)N1CCC(N)CC1	> 50 µg/mL	> 50 µg/mL	50 µg/mL (≈ 122 µM)	1.6 µg/mL (≈ 3.9 µM)	> 50 µg/mL	> 50 µg/mL	
CC(=O)NC[C@H]1CN(c2ccc(N3CCOCC3)c(F)c2)C(=O)O1 [LINEZOLID]	1.6 µg/mL (≈ 4.74 µM)	1.6 µg/mL (≈ 4.74 µM)	0.8 µg/mL (≈ 2.37 µM)	0.8 µg/mL (≈ 2.37 µM)	> 50 µg/mL	> 50 µg/mL	ED50 [17]: 1.5 mg/kg; ED50 [18]: 11.4 mg/kg; ED50 [19]: 5 mg/kg
CC(C)(C)[C@H](NC(=O)[C@H](CC1CCCC1)CN(O)C=O)C(=O)N1CCC(NCc2nc3ccccc3[nH]2)CC1	12.5 µg/mL (≈ 23.1 µM)	6.3 µg/mL (≈ 11.7 µM)	6.3 µg/mL (≈ 11.7 µM)	1.6 µg/mL (≈ 2.96 µM)	> 50 µg/mL	> 50 µg/mL	
CC(C)(C)[C@H](NC(=O)[C@H](CC1CCCC1)CN(O)C=O)C(=O)N1CCC(NCc2ccccn2)CC1	12.5 µg/mL (≈ 24.9 µM)	25 µg/mL (≈ 49.8 µM)	12.5 µg/mL (≈ 24.9 µM)	1.6 µg/mL (≈ 3.19 µM)	> 50 µg/mL	> 50 µg/mL	
CN[C@@H](CC(C)C)C(=O)N[C@H]1C(=O)N[C@@H](CC(N)=O)C(=O)N[C@H]2C(=O)N[C@H]3C(=O)N[C@H](C(=O)N[C@@H](C(=O)O)c4cc(O)cc(O)c4-c4cc3ccc4O)[C@H](O)c3ccc(c(Cl)c3)Oc3cc2cc(c3O[C@H]2O[C@@H](CO)[C@H](O)[C@@H](O)[C@@H]2O[C@@H]2C[C@@](C)(N)[C@@H](O)[C@@H](C)O2)Oc2ccc(cc2Cl)[C@H]1O	> 50 µg/mL	3.1 µg/mL (≈ 2.14 µM)	> 50 µg/mL	0.8 µg/mL (≈ 0.552 µM)	> 50 µg/mL	> 50 µg/mL	
CC(C)(C)[C@H](NC(=O)[C@H](CC1CCCC1)CN(O)C=O)C(=O)N1CCN(Cc2ccc3c(c2)OCO3)CC1							inhibition [12]: 34%; IC50 [13]: 30 nM; inhibition [14]: 1%; inhibition [16]: 72%

Source: ChEMBL document CHEMBL3808332, “Identification of novel aminopiperidine derivatives for antibacterial activity against Gram-positive bacteria” (Bioorg Med Chem Lett, 2016)
